The record followed here is ChEMBL document CHEMBL4321819, “Simple Structural Modifications Converting a Bona fide MDM2 PROTAC Degrader into a Molecular Glue Molecule: A Cautionary Tale in the Design of PROTAC Degraders” (J Med Chem, 2019).

A short description of experiment [1]: Antiproliferative activity against human RS4:11/IRMI-2 cells harboring p53 hotspot mutation Y236H/R249G assessed as MDM2-independent cell growth inhibition after 4 days by WST-8 assay. It is filed as functional, cell-based. The conditions noted are these: RS4-11, 96 h. In short, it runs like this:
(§1)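 Leukemia cells seeded at 10000–20000 cells/well, breast cancer lines at 5000–10000 cells/well. Serially diluted compound added, then 4 days at 37 °C, 5% CO2. Growth read with WST-8 reagent after at least 1 h, absorbance at 450 nm. RS4;11, MOLM-13 and breast lines were grown in RPMI 1640; MV-4-11 and HL-60 in IMDM; all with 10% FBS. Mean ± SE, at least three independent experiments.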

For experiment [2], the system named is RS4-11. In words: Antiproliferative activity against human RS4:11 cells expressing wild type p53 assessed as MDM2-independent cell growth inhibition after 4 days by WST-8 assay. The conditions noted are these: RS4-11, 96 h. It is filed as functional, cell-based. In short, it runs like this: as §1
Experiment [3] addresses E3 ubiquitin-protein ligase Mdm2 (Homo sapiens, UniProt Q00987). In words: Displacement of PMDM6-F fluorescent probe from human recombinant His-tagged MDM2 (1 to 118 residues) after 15 mins by fluorescence polarization assay. In short, it runs like this:
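Recombinant human His-tagged MDM2 (residues 1–118) with a FAM-labelled p53-based peptide as fluorescent probe; competitive fluorescence-polarization binding. Mean ± standard error from at least three independent experiments.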

Experiment [4] in a line: Antiproliferative activity against human RS4:11/IRMI-2 cells harboring p53 hotspot mutation Y236H/R249G assessed as cell growth inhibition after 4 days by WST-8 assay. It is filed as functional, cell-based. The following applies: RS4-11, 96 h. In short, it runs like this: as §1
Experiment [5] addresses T1, Protein cereblon/Eukaryotic peptide chain release factor GTP-binding subunit ERF3A/DNA damage-binding protein 1/Cullin-4A (Homo sapiens) (UniProt Q96SW2+Q16531+Q13619+P15170). In words: Protac activity at GSPT1/CUL4/DDB1/CRBN in human RS4:11 cells expressing wild type p53 assessed as decrease in GSPT1 protein level after 2 hrs by Western blot analysis. The class given is cell-based. In short, it runs like this:
(§2)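 RS4;11 (wild-type p53) or RS4;11/IRMI-2 (MDM2 inhibitor-resistant derivative, mutant p53) cells kept in RPMI 1640 with 10% FBS at 37 °C, 5% CO₂. 2×10^6 cells/well treated at the indicated concentrations and times, then lysed in ice-cold lysis buffer with protease inhibitor. GSPT1 detected by Western blot with a specific antibody.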

Experiment [6] addresses Eukaryotic peptide chain release factor GTP-binding subunit ERF3A (Homo sapiens, UniProt P15170). In words: Induction of GSPT1 degradation in human RS4:11 cells measured after 24 hrs by Western blot analysis. The class given is cell-based.
For experiment [7], the system named is RS4-11. In words: Antiproliferative activity against human RS4:11 cells expressing wild type p53 assessed as cell growth inhibition after 4 days by WST-8 assay. The class given is functional, cell-based. The following applies: RS4-11, 96 h. In short, it runs like this:
as §1

Experiment [8] addresses T1, Protein cereblon/Eukaryotic peptide chain release factor GTP-binding subunit ERF3A/DNA damage-binding protein 1/Cullin-4A (Homo sapiens). In words: Protac activity at GSPT1/CUL4/DDB1/CRBN in human RS4:11/IRMI-2 cells harboring p53 hotspot mutation Y236H/R249G assessed as decrease in GSPT1 protein level after 2 hrs by Western blot analysis. The class given is cell-based. In short, it runs like this: as §2

For experiment [9], the system named is MDA-MB-468. In words: Antiproliferative activity against human MDA-MB-468 cells assessed as cell growth inhibition after 4 days in presence of control siRNA for 3 days followed by compound treatment by WST-8 assay. It is filed as functional, cell-based.
The test system of experiment [10] is MDA-MB-468. In words: Antiproliferative activity against human MDA-MB-468 cells transfected with CRBN siRNA LQ-021086-11-0002 assessed as cell growth inhibition after 4 days by WST-8 assay. The class given is functional, cell-based. The following applies: MDA-MB-468, 96 h. In short, it runs like this:
(§3)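 MDA-MB-231 or MDA-MB-468 cells transfected for 2 days using Lipofectamine RNAiMAX with MDM2 siRNA, one of two CRBN siRNAs, or non-targeting control siRNA. Compound then added and growth read by WST-8 at 450 nm.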

The test system of experiment [11] is MDA-MB-231. In words: Antiproliferative activity against human MDA-MB-231 cells transfected with CRBN siRNA LQ-021086-10-0002 assessed as cell growth inhibition after 4 days by WST-8 assay. It is filed as functional, cell-based. The conditions noted are these: MDA-MB-231, 72 h, in the assay text read “after 3 days” for “after 4 days”. In short, it runs like this:
as §3

Experiment [12] concerns MDA-MB-231. In words: Antiproliferative activity against human MDA-MB-231 cells assessed as cell growth inhibition after 4 days in presence of control siRNA for 3 days followed by compound treatment by WST-8 assay. The class given is functional, cell-based.
Experiment [13] has as its system MDA-MB-468. In words: Antiproliferative activity against human MDA-MB-468 cells transfected with CRBN siRNA LQ-021086-10-0002 assessed as cell growth inhibition after 4 days by WST-8 assay. It is filed as functional, cell-based. The following applies: MDA-MB-468, 96 h. In short, it runs like this: as §3
Experiment [14] concerns MDA-MB-231. In words: Antiproliferative activity against human MDA-MB-231 cells transfected with CRBN siRNA LQ-021086-11-0002 assessed as cell growth inhibition after 4 days by WST-8 assay. It is filed as functional, cell-based. The conditions noted are these: MDA-MB-231, 96 h. In short, it runs like this: as §3
Experiment [15] deals with MDA-MB-231. In words: Antiproliferative activity against human MDA-MB-231 cells harboring mutant p53 assessed as cell growth inhibition without interaction with cereblon after 4 days by WST-8 assay. It is filed as functional, cell-based. The following applies: MDA-MB-231, 96 h.
For experiment [16], the system named is MDA-MB-468. In words: Antiproliferative activity against human MDA-MB-468 cells harboring mutant p53 assessed as cell growth inhibition without interaction with cereblon after 4 days by WST-8 assay. The conditions noted are these: MDA-MB-468, 96 h. It is filed as functional, cell-based.
The subject of experiment [17] is RS4-11. In words: Antiproliferative activity against human RS4:11 cells expressing wild type p53 assessed as cell growth inhibition without interaction with cereblon after 4 days by WST-8 assay. The conditions noted are these: RS4-11, 96 h. It is filed as functional, cell-based. In short, it runs like this:
as §1

Experiment [18] in a line: Antiproliferative activity against human RS4:11/IRMI-2 cells harboring p53 hotspot mutation Y236H/R249G assessed as cell growth inhibition without interaction with cereblon after 4 days by WST-8 assay. It is filed as functional, cell-based. The conditions noted are these: RS4-11, 96 h. In short, it runs like this:
as §1

Experiment [19] has as its target T1, Protein cereblon/Eukaryotic peptide chain release factor GTP-binding subunit ERF3A/DNA damage-binding protein 1/Cullin-4A (Homo sapiens). In words: Protac activity at GSPT1/CUL4/DDB1/CRBN in human RS4:11 cells expressing wild type p53 assessed as decrease in GSPT1 protein level at 1 to 3 uM after 24 hrs by Western blot analysis. It is filed as cell-based. In short, it runs like this:
as §2

The target is the same in experiment [20]. In words: Protac activity at GSPT1/CUL4/DDB1/CRBN in human RS4:11/IRMI-2 cells harboring p53 hotspot mutation Y236H/R249G assessed as decrease in GSPT1 protein level at 1 to 3 uM after 24 hrs by Western blot analysis. The class given is cell-based. In short, it runs like this: as §2

The source made the active and inactive calls. No cut-off for these calls is given here.

T1 sequence (P15170 whole entry, looked up): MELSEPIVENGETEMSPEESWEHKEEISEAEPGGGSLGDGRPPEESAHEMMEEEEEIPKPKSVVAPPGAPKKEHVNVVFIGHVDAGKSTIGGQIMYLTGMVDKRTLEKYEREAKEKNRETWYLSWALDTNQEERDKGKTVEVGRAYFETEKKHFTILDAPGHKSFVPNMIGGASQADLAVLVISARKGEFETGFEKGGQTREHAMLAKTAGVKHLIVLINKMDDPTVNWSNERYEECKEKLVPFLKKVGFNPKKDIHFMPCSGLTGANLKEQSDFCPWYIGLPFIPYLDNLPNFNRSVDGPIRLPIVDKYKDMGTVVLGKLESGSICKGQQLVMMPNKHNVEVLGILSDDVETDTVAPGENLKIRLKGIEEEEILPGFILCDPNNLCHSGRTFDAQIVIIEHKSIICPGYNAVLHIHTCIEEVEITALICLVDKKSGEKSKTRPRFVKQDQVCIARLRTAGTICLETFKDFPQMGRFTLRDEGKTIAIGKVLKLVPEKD
T1 sequence (Q13619 whole entry, looked up): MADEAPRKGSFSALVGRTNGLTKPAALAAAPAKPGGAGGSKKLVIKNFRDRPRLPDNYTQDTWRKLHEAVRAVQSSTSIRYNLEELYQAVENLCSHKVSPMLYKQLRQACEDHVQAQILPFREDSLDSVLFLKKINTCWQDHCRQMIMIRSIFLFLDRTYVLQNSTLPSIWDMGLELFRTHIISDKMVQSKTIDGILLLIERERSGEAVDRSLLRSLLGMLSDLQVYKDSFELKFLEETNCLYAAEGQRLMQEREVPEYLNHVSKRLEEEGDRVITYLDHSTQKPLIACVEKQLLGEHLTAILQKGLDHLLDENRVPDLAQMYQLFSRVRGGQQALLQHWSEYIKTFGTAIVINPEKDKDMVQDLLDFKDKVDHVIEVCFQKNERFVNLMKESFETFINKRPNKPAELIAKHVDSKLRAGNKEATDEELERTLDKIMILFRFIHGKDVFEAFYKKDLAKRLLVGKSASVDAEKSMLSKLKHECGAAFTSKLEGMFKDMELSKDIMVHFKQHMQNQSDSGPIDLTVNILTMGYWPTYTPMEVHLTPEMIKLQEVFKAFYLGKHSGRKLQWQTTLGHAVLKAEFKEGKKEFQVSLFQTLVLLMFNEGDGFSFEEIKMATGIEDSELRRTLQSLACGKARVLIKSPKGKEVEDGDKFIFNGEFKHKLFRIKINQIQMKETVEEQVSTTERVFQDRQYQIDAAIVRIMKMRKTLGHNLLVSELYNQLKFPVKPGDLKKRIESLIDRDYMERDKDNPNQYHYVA
T1 sequence (Q16531 whole entry, looked up): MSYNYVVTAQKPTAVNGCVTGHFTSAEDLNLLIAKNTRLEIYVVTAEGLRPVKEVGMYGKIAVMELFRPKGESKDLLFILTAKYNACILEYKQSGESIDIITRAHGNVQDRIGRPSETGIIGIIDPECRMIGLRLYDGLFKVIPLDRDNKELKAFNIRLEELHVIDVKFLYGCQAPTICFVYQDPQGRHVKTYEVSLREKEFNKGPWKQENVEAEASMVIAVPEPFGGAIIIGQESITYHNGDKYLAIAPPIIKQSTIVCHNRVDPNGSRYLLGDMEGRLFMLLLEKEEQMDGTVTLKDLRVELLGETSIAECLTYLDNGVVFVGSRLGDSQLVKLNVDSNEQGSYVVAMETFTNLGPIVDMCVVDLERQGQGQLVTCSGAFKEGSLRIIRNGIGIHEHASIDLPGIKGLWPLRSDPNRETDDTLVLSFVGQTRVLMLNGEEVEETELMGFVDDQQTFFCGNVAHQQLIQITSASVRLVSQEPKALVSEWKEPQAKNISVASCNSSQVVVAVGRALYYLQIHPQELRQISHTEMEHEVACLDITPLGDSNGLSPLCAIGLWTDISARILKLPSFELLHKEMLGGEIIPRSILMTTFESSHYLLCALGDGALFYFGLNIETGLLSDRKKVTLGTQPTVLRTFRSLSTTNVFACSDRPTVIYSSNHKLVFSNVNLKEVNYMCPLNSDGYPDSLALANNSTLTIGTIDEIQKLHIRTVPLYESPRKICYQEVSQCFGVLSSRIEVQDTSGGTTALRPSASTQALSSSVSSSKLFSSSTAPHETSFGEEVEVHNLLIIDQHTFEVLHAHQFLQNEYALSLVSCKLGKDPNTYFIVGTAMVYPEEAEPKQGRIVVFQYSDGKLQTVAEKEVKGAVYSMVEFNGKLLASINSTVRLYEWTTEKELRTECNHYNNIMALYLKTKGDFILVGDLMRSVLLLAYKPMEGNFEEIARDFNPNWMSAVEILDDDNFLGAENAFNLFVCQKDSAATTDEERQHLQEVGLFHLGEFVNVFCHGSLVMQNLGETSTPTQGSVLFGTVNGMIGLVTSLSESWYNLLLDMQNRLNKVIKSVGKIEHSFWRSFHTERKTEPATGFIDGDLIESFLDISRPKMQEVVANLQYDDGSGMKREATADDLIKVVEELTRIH
T1 sequence (Q96SW2 whole entry, looked up): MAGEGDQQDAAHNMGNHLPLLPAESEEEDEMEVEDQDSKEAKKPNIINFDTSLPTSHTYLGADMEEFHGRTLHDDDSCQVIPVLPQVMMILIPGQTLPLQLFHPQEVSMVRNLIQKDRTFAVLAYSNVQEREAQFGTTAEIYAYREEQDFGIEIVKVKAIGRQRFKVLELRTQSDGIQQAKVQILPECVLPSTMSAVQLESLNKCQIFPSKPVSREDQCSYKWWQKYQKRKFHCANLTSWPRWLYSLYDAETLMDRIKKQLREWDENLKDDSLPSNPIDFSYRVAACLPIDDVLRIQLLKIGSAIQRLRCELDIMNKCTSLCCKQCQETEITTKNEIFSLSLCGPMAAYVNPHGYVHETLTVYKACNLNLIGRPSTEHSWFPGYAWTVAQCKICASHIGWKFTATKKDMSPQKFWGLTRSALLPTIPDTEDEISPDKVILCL
E3 ubiquitin-protein ligase Mdm2, sequence (Q00987 whole entry, the tested form may be a part): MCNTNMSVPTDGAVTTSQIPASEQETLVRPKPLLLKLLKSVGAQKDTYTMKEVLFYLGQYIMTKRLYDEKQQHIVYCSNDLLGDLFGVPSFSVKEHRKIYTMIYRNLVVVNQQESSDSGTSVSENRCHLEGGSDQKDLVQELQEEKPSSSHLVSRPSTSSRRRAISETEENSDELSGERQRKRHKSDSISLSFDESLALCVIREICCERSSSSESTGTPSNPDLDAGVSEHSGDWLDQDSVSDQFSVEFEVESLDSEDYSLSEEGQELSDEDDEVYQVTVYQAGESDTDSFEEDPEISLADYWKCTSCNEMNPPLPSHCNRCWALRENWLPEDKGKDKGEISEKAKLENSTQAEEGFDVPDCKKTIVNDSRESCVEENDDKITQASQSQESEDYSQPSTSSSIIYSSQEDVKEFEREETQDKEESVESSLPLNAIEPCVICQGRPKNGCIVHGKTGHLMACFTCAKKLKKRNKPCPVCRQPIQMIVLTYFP
Eukaryotic peptide chain release factor GTP-binding subunit ERF3A, sequence (P15170 whole entry): as the sequence (P15170 whole entry, looked up) above

`O=C1CCC(N2Cc3c(CCCCCNC(=O)[C@@H]4NC5(CCCCC5)[C@@]5(C(=O)Nc6ccccc65)[C@H]4c4ccccc4F)cccc3C2=O)C(=O)N1` (some centres not stated): the IC50 in experiment [1] was 3.7 nM; with RS4-11 [2], 4.1 nM; in experiment [3] it was above 20000 nM.

With `O=C1CCC(N2Cc3c(CCCCCNC(=O)[C@@H]4NC5(CCCCC5)[C@@]5(C(=O)Nc6ccccc65)[C@H]4c4ccccc4)cccc3C2=O)C(=O)N1` (some centres not stated), the IC50 is 60.9 nM in [1], 48.6 nM in the experiment on RS4-11 [2] and above 20000 nM in experiment [3].

Turning to `O=C1CCC(N2Cc3c(CCCOCCNC(=O)[C@@H]4NC5(CCCCC5)[C@@]5(C(=O)Nc6cc(Cl)ccc65)[C@H]4c4cccc(Cl)c4F)cccc3C2=O)C(=O)N1` (some centres not stated), the values for the IC50 (in experiment [4]; in the experiment on RS4-11 [7]) were 3.5 nM and 3.6 nM, respectively. Further, the result in experiment [5] and in [8] was Active. This compound yielded a DC50 in experiment [6] of 1.8 nM.

For `O=C(O)c1ccc(NC(=O)[C@@H]2NC3(CCCCC3)[C@@]3(C(=O)Nc4cc(Cl)ccc43)[C@H]2c2cccc(Cl)c2F)cc1`, the IC50 with MDA-MB-468 [9], in the experiment with MDA-MB-468 [10], in the experiment with MDA-MB-231 [11], with MDA-MB-231 [12], with MDA-MB-468 [13] and in the experiment on MDA-MB-231 [14] was above 3000 nM each time. Besides, in experiment [3], the IC50 was determined as 9.5 nM.

For the compound `CN1C(=O)CCC(N2Cc3c(CCCCCNC(=O)[C@@H]4NC5(CCCCC5)[C@@]5(C(=O)Nc6cc(Cl)ccc65)[C@H]4c4cccc(Cl)c4F)cccc3C2=O)C1=O` (some centres not stated), the IC50 with MDA-MB-231 [15] is above 10000 nM; in the experiment on MDA-MB-468 [16], above 10000 nM; in the experiment with RS4-11 [17], 2490 nM; in experiment [18], 6850 nM.

As to `O=C1CCC(N2Cc3c(CCCNC(=O)[C@@H]4NC5(CCCCC5)[C@@]5(C(=O)Nc6cc(Cl)ccc65)[C@H]4c4cccc(Cl)c4F)cccc3C2=O)C(=O)N1` (some centres not stated), the IC50 in experiment [4] worked out at 180 nM; with RS4-11 [7], 130 nM. Further, the outcome in experiment [19] and in [20] was Active. In experiment [6], this compound displayed a DC50 of 120 nM.
